Measured values reported in ChEMBL document CHEMBL4229344 (Eur J Med Chem, 2018).

Columns and labels:
[1] = molecular target: Phosphatidylinositol 4-phosphate 5-kinase type-1 alpha (Homo sapiens) (UniProt Q99755); experiment: Binding affinity to wild-type human full length PIP5K1A (M1 to H562 residues) expressed in bacterial expression system assessed as residual binding level at 1 uM by Kinomescan method relative to control
Outline: (§1)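 Single-concentration KINOMEscan (DiscoverX) binding screen at 1 μM against a panel of 468 purified kinases and mutants. The read-out is binding relative to control.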

[2] = molecular target: Atypical kinase COQ8B, mitochondrial (Homo sapiens) (UniProt Q96D53); experiment: Binding affinity to wild-type human full length ADCK4 (M1 to S544 residues) expressed in bacterial expression system assessed as residual binding level at 1 uM by Kinomescan method relative to control
Outline: (§2)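 KINOMEscan competition binding against 468 purified kinases/mutants, test compound at 1 µM; residual binding relative to control.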

[3] = molecular target: Serine/threonine-protein kinase 32B (Homo sapiens) (UniProt Q9NY57); experiment: Binding affinity to wild-type human full length YANK2 (M1 to S414 residues) expressed in bacterial expression system assessed as residual binding level at 1 uM by Kinomescan method relative to control; outline: as §2
[4] = molecular target: Calcium/calmodulin-dependent protein kinase kinase 2 (Homo sapiens) (UniProt Q96RR4); experiment: Binding affinity to wild-type human partial length CAMKK2 (D65 to V471 residues) expressed in bacterial expression system assessed as residual binding level at 1 uM by Kinomescan method relative to control
Outline: (§3)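 Kinome-wide competition binding screen against a panel of 468 purified kinases/mutants, with the test compound at a single concentration of 1 μM. Read-out is the relative binding activity of each kinase in the presence of compound.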

[5] = MRT (0 to t) in Sprague-Dawley rat at 10 mg/kg, po; type: ADME, organism-based; conditions: in vivo
[6] = molecular target: Mitogen-activated protein kinase kinase kinase 9 (Homo sapiens) (UniProt P80192); experiment: Binding affinity to wild-type human partial length MLK1 (V88 to W426 residues) expressed in bacterial expression system assessed as residual binding level at 1 uM by Kinomescan method relative to control
[7] = molecular target: Protein kinase C epsilon type (Homo sapiens) (UniProt Q02156); experiment: Binding affinity to wild-type human partial length PRKCE (A378 to P737 residues) expressed in mammalian expression system assessed as residual binding level at 1 uM by Kinomescan method relative to control
Outline: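 KINOMEscan competition binding against a panel of 468 purified kinases/mutants, compound tested at 1 μM; readout is relative binding activity versus control.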

[8] = molecular target: Homeodomain-interacting protein kinase 2 (Homo sapiens) (UniProt Q9H2X6); experiment: Binding affinity to wild-type human partial length HIPK2 (M153 to S564 residues) expressed in mammalian expression system assessed as residual binding level at 1 uM by Kinomescan method relative to control
[9] = molecular target: Mitogen-activated protein kinase kinase kinase 20 (Homo sapiens) (UniProt Q9NYL2); experiment: Binding affinity to wild-type human partial length ZAK (M1 to L331 residues) expressed in bacterial expression system assessed as residual binding level at 1 uM by Kinomescan method relative to control
[10] = molecular target: AP2-associated protein kinase 1 (Homo sapiens) (UniProt Q2M2I8); experiment: Binding affinity to human wild-type AAK1 (G25 to L333 residues) expressed in bacterial expression system assessed as residual binding level at 1 uM by Kinomescan method relative to control
AP2-associated protein kinase 1 (Homo sapiens), sequence (Q2M2I8 whole entry, looked up, the tested form may be a part): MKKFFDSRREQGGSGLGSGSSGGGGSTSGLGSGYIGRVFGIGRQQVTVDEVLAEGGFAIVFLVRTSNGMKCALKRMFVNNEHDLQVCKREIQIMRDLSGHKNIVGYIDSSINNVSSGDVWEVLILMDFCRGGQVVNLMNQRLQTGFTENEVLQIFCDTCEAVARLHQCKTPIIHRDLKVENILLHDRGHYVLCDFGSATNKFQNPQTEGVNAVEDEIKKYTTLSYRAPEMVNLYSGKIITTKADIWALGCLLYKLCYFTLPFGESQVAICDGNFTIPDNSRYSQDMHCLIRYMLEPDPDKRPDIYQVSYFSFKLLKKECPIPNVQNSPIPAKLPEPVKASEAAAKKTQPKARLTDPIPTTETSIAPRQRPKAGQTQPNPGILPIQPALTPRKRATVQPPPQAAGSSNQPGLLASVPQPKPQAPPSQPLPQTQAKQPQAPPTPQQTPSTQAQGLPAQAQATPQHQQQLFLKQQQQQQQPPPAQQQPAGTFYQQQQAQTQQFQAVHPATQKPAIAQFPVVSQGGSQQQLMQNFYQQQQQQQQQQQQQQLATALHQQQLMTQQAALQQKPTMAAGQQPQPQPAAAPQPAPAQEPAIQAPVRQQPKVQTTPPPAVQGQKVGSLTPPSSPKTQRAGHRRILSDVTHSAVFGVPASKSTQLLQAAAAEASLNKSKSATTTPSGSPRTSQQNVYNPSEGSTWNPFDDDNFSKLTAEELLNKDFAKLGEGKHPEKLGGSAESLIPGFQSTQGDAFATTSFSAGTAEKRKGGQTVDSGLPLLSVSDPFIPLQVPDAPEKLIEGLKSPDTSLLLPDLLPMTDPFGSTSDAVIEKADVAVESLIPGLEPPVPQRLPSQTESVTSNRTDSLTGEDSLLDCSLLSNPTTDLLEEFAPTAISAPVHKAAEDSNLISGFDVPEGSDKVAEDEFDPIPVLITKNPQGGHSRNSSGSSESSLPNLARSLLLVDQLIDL
Outline: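 Single-concentration (1 μM) competition-binding screen run by KINOMEscan against a panel of 468 purified kinases and mutants. The read-out is the relative binding activity of the test compound to each kinase.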

[11] = molecular target: Interleukin-1 receptor-associated kinase 3 (Homo sapiens) (UniProt Q9Y616); experiment: Binding affinity to wild-type human partial length IRAK3 (V147 to E596 residues) expressed in bacterial expression system assessed as residual binding level at 1 uM by Kinomescan method relative to control
[12] = molecular target: Interferon-induced, double-stranded RNA-activated protein kinase (Homo sapiens) (UniProt P19525); experiment: Binding affinity to wild-type human partial length PRKR (F247 to C551 residues) expressed in bacterial expression system assessed as residual binding level at 1 uM by Kinomescan method relative to control
[13] = test system: Phosphatidylinositol 4,5-bisphosphate 3-kinase catalytic subunit alpha isoform (Homo sapiens), P42336 [H1047L]; experiment: Binding affinity to human partial length PIK3CA H1047L mutant (R108 to N1068 residues) expressed in mammalian expression system assessed as residual binding level at 1 uM by Kinomescan method relative to control
Phosphatidylinositol 4,5-bisphosphate 3-kinase catalytic subunit alpha isoform (Homo sapiens), P42336 [H1047L], sequence (P42336 whole entry H1047L, the tested form may be a part, canonical isoform): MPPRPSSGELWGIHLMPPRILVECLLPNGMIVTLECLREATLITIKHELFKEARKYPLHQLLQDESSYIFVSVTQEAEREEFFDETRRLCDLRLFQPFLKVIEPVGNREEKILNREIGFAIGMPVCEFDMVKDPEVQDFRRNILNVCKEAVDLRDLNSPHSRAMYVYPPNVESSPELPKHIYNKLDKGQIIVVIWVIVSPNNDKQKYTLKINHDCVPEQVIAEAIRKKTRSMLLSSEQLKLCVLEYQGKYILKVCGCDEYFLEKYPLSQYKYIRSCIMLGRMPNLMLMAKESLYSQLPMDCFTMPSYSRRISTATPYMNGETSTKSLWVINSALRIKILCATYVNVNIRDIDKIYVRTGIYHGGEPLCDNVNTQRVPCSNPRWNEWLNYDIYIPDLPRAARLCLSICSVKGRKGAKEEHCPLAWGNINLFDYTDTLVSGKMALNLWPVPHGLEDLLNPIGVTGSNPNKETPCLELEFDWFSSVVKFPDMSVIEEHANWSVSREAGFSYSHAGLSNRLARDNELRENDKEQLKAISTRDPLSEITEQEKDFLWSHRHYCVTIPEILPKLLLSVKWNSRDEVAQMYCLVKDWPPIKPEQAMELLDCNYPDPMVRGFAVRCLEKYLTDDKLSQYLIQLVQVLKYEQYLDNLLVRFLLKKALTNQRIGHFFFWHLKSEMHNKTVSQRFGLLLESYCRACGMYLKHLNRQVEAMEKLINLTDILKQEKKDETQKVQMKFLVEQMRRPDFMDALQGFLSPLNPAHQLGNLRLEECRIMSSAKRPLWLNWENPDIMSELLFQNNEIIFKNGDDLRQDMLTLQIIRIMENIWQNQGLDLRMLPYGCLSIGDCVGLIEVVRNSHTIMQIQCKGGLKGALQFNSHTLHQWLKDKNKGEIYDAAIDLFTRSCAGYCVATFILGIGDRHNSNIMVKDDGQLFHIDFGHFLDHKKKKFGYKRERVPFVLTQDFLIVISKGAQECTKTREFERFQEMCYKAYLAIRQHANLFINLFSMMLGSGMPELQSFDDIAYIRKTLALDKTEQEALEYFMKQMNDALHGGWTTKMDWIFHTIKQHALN
Outline: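 Kinome-wide single-concentration binding screen (KINOMEscan) at 1 μM against a panel of 468 purified kinases and mutants. Read-out is relative binding of each kinase compared with control. Selectivity across the panel was summarised as an S(10) score.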

[14] = AUC (0 to t) in Sprague-Dawley rat at 10 mg/kg, po; type: ADME, organism-based; conditions: in vivo
Outline: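 Male Sprague-Dawley rats (6–8 weeks) fasted overnight, dosed IV or orally; compound dissolved in 5% DMSO/40% PEG400/55% saline (dosing solution 1 mg/mL). Blood (~0.2 mL) from jugular vein into heparin; IV sampling 1 min–8 h, oral 5 min–24 h. Plasma separated by centrifugation at 2–8 °C, stored at −80 °C until analysis.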

[15] = molecular target: Myosin-IIIa (Homo sapiens) (UniProt Q8NEV4); experiment: Binding affinity to wild-type human partial length MYO3A (M1 to K338 residues) expressed in bacterial expression system assessed as residual binding level at 1 uM by Kinomescan method relative to control; outline: as §3
Myosin-IIIa (Homo sapiens), sequence (Q8NEV4 whole entry, the tested form may be a part): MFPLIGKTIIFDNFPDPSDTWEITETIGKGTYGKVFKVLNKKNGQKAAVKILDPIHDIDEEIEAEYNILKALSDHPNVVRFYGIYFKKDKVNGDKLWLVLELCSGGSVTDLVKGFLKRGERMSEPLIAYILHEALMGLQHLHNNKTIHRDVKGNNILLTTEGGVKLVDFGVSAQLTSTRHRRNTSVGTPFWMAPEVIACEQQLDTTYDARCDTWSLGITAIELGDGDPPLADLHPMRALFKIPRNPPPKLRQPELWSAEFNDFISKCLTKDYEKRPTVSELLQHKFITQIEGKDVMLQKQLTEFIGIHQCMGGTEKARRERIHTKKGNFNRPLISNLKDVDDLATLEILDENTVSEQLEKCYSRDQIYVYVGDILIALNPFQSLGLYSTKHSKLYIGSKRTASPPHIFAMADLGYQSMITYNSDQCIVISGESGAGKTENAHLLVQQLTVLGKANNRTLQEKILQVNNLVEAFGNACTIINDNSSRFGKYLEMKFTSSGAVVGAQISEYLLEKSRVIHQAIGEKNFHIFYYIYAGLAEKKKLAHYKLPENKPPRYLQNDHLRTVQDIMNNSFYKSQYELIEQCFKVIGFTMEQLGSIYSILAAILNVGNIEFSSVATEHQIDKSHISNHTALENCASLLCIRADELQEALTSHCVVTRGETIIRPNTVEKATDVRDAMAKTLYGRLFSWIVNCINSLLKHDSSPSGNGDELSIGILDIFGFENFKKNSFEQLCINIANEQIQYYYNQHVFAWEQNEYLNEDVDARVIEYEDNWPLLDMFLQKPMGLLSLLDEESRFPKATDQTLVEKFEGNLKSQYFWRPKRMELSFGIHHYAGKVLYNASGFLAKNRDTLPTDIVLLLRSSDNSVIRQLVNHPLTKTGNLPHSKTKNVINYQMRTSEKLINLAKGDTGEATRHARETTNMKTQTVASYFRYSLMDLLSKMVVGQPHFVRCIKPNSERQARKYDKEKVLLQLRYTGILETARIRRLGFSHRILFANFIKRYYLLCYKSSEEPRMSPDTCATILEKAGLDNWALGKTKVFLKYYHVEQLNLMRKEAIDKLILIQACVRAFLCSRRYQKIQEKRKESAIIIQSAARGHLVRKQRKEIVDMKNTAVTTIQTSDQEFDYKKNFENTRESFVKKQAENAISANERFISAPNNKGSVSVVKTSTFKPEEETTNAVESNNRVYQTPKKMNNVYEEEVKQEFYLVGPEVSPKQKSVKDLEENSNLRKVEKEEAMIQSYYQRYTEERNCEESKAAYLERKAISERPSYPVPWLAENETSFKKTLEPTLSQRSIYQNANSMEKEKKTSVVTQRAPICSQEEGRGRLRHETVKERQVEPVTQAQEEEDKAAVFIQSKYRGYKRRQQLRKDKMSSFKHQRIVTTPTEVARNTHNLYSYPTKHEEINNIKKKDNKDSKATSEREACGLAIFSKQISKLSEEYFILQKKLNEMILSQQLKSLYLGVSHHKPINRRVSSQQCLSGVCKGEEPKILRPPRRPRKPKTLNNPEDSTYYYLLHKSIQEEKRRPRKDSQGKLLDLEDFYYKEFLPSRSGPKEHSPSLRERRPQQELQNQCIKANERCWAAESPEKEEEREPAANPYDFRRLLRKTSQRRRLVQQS

[16] = molecular target: Cyclin-dependent kinase 11B (Homo sapiens) (UniProt P21127); experiment: Binding affinity to wild-type human partial length CDC2L1 (P353 to G692 residues) expressed in bacterial expression system assessed as residual binding level at 1 uM by Kinomescan method relative to control; outline: as §3
[17] = molecular target: Platelet-derived growth factor receptor beta (Homo sapiens, UniProt P09619); experiment: Inhibition of TEL-fused PDGFRbeta (unknown origin) expressed in mouse BA/F3 cells assessed as growth inhibition after 72 hrs by CellTiter-Glo or CCK-8 assay; type: cell-based
Platelet-derived growth factor receptor beta, sequence (P09619 whole entry, the tested form may be a part): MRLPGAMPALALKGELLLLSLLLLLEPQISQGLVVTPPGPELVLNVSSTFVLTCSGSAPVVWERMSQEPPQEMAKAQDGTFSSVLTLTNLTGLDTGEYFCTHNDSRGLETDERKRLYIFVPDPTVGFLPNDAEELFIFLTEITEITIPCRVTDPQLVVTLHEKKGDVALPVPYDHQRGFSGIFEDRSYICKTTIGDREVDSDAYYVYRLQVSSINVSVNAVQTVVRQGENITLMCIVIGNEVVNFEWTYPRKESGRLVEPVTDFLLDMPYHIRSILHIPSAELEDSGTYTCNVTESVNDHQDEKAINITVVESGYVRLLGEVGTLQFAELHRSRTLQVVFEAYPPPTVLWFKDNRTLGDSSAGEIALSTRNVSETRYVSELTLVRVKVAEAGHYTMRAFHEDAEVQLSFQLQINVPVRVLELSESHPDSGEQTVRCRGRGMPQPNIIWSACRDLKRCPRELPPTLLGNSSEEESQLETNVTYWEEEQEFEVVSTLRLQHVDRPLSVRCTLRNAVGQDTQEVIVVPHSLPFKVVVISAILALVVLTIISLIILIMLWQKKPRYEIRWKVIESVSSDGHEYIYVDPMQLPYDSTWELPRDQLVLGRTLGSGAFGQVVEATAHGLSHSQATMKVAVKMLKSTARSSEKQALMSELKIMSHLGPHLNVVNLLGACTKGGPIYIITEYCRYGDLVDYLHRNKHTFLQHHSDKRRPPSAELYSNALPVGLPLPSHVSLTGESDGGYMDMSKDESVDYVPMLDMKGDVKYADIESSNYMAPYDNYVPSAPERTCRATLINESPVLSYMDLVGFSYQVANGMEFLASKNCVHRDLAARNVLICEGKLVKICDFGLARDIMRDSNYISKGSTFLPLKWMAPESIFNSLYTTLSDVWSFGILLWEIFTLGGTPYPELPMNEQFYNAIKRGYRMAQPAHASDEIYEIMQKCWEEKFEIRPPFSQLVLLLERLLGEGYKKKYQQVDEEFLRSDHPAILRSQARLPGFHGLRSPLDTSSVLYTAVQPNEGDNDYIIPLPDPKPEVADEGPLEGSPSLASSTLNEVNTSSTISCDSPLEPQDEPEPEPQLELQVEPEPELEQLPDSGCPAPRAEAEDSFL
Outline: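 Parental BaF3 or IL-3-independent TEL-kinase BaF3 lines, made by retroviral infection and puromycin selection, grown in RPMI 1640 with 10% FBS. Cells seeded at 1–3 × 10^4 cells/mL with serial compound concentrations for 72 h. Viability read by CellTiter-Glo luminescence or CCK-8 absorbance at 450/655 nm and normalised to DMSO. GI50 obtained by triplicate testing with linear regression. Selectivity is the ratio of the two GI50 values.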

[18] = molecular target: Serine/threonine-protein kinase Nek4 (Homo sapiens) (UniProt P51957); experiment: Binding affinity to wild-type human full length NEK4 (M1 to F841 residues) expressed in mammalian expression system assessed as residual binding level at 1 uM by Kinomescan method relative to control; outline: as §1
[19] = molecular target: Death-associated protein kinase 2 (Homo sapiens) (UniProt Q9UIK4); experiment: Binding affinity to wild-type human full length DAPK2 (M1 to S370 residues) expressed in bacterial expression system assessed as residual binding level at 1 uM by Kinomescan method relative to control; outline: as §2
Death-associated protein kinase 2 (Homo sapiens), sequence (Q9UIK4 whole entry, looked up, the tested form may be a part): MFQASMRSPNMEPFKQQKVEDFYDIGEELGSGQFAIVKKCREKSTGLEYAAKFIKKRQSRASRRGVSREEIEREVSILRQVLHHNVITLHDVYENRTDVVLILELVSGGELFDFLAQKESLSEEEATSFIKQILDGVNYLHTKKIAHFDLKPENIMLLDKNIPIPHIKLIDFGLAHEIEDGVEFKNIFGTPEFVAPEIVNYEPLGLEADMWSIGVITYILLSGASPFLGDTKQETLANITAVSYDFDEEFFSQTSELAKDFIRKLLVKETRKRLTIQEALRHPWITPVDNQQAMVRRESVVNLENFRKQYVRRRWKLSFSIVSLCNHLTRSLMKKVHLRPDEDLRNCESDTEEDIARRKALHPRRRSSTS

SMILES: Cc1ccc(NC(=O)c2ccc(CN(CCN(C)C)C(=O)c3cccnc3)cc2)cc1Nc1nccc(-c2cccnc2)n1
- Activity [1]: 100%
- Activity [2]: 94%
- Activity [3]: 82%
- Activity [4]: 91%
- MRT last [5]: 3.33 h
- Activity [6]: 88%
- Activity [7]: 80%
- Activity [8]: 100%
- Activity [9]: 100%
- Activity [10]: 100%
- Activity [11]: 100%
- Activity [12]: 100%
- Activity [13]: 88%
- AUC(0-t) [14]: 103 ng·h/mL
- Activity [15]: 92%
- Activity [16]: 91%
- GI50 [17]: 2900 nM
- Activity [18]: 100%
- Activity [19]: 94%
